Results: the RNAGym collection of RNA variant scans (doi:10.1101/gad.245936.114)
Fewer inactive variants are shown than the library holds.

B1: tRNA (parent)
chain: CUCUCGGUAGCCAAGUUGGUUUAAGGCGCAAGACUUUAAUUUAUCACUACGAAAUCUUGAGAUCGGGCGUUCGACUCGCCCCCGGGAGAUUUUUUCCUCGAGCAA

Variants of: B1
Assay: nonsense suppression (GFP-seq) (ratio to wild type); higher = more function; SUP4oc tRNA, yeast GFP reporter sort-seq
Procedure, shortened: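 Yeast carrying genome-integrated SUP4oc tRNA variants from a library with ~3% random mutations were grown in raffinose/galactose medium with 80 mg/L adenine. Each strain also carried a galactose-driven GFP ochre reporter and RFP. Cells were sorted into GFP/RFP bins, and each bin was Illumina-sequenced (phred ≥30). Nonsense suppression (GFPSEQ) is the bin median GFP/RFP, weighted by each variant's estimated cell share per bin, relative to wild-type SUP4oc; variants needed ≥100 reads and ≥30 cells.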

Variant	nonsense suppression
A54C G67U	≤ 0.026
A33U G69C G73A	≤ 0.026
A54U G85U	1.01
A54U G85C	0.208
U35C C77A G85C	≤ 0.026
A54U C56G C72A	≤ 0.026
A54C A60U	1.09
A54C A60G	0.0773
C34G G78A C81G	≤ 0.026
A33G U76G	≤ 0.026
A33G U76C	0.0419
C34A C68A A87U	≤ 0.026
C34A U55C G66A	≤ 0.026
A54C C64U	0.0402
A54U A89C	≤ 0.026
U35C C83G	≤ 0.026
C34U A54C C56G G73A G88C	≤ 0.026
U35G C68G C82U	≤ 0.026
A33G U57A U76C	≤ 0.026
A54U U63G	0.659
A54U U63A	0.864
A54U U63C	0.798
C34A G69A	≤ 0.026
A33C U63A	≤ 0.026

Variant	nonsense suppression
A33G G59A C77A C83A G88A	≤ 0.026
A33U U55G	0.167
A54G G61A U76C C77G	≤ 0.026
A33G A54G A74C	≤ 0.026
A54G U71A	≤ 0.026
C34A U55A C80A	≤ 0.026
A54C C82U	0.211
A54C C68G	≤ 0.026
C34U G61C	0.0481
C34U G61A	0.0297
A54U G67A	0.0673
A54U G65A	0.0335
A33G U55A A74C	≤ 0.026
C34G G61C	≤ 0.026
C34G G61A	0.0334
A54G G73A	0.122
C34G U71G	≤ 0.026
C34G G86U	≤ 0.026
A54U C81A	≤ 0.026
A33C U35C C83A	≤ 0.026
A33U C34U	≤ 0.026
U35G U55C G61C G73U	≤ 0.026
A54C C81U	0.21
A54U U76C	1.08

Variant	nonsense suppression
A33G A74C C80A	≤ 0.026
A54U G61A	0.611
A54U G61U	1.16
A33G G66C	0.0263
U35A U57G C81U G85C A87U	≤ 0.026
A33C U55C C56U G66U C79G	≤ 0.026
C34U C81A G88C	≤ 0.026
U55A C56A C64A U70C	≤ 0.026
A33U A60U	0.204
C34U A62G	≤ 0.026
A54C A74G	0.0575
A54C A74C	≤ 0.026
A54U	1.04
A54C	1.16
A33G A54U	0.0526
A33U	0.0699
A33G	0.346
U35C G61A	0.0378
C34U C77G C79G A89U	≤ 0.026
C34U G69A A89C	≤ 0.026
A54C G84U	0.0301
C34G C81A	≤ 0.026
C34G U55C	0.276
A54C U71C	0.0406

Variant	nonsense suppression
A54C U71G	≤ 0.026
C34G G78C	≤ 0.026
C34U U63C G85C	≤ 0.026
A54G C79U	0.0263
C34A A54U U71A C75A	≤ 0.026
A54C C75G	1.15
A54C C75U	1.22
C34U G65A U70A	≤ 0.026
A54U G84U	0.0565
C34U G59U	≤ 0.026
A54C A87G	0.59
A54U A87G	0.867
A33G A87G	0.0348
U35C U63G	0.0352
U35G G59U A60G	≤ 0.026
A54C U76C	0.232
C34U A74C C79A	≤ 0.026
U35G C56A G61U U63A	≤ 0.026
A33U G85A	0.0389
A33G G86C	0.0374
A33G U57A	≤ 0.026
A54C C80G	0.0733
A54C C80U	0.194
A33G G88C	≤ 0.026

Variant	nonsense suppression
C34U A60G	0.0428
A33U C75A	0.192
U35G G85U	≤ 0.026
A54C G85C	0.0904
A54C U63C	0.729
A54C U63A	0.377
A54C U63G	0.0506
C34G U70G	≤ 0.026
C34G C72A	≤ 0.026
U35C A74G	≤ 0.026
A33C U55C C64G U76C	≤ 0.026
A54U C56A C72U	≤ 0.026
C34G G69C	≤ 0.026
C34U U70A	≤ 0.026
A54C G73C	0.0591
A54C U57A	0.0382
C34G U57A	≤ 0.026
A33U U55C U63A U70C	≤ 0.026
A33C U57G C64G	≤ 0.026
A54C U76G A89G	≤ 0.026
C34A G65C G85C	≤ 0.026
A33G C80U	0.0422
U55A C64G	≤ 0.026
A54C U58A	0.135

Variant	nonsense suppression
A54C G86C	0.0725
C34G A74U	≤ 0.026
A33C U71G G86A	≤ 0.026
A54U A60C	0.279
A54U A60U	0.965
A33U U57C A62G	≤ 0.026
A33G G85C	0.0351
A33U U63A	0.0268
C34U A60C C72A	≤ 0.026
A54U G69C C81G	≤ 0.026
U55A G67U	≤ 0.026
A33G G61U	0.119
A33G G61C	0.034
A33G G61A	0.0709
A33U U71A	≤ 0.026
A33G C75G	0.216
A33G C75A	0.235
A33G C75U	0.275
A54C G61A	0.334
A54C G61C	0.216
A54U C64U	0.0513
A33G U63C	0.11
A33G U63A	0.031
A54G G67C	≤ 0.026

Variant	nonsense suppression
A33G U58A	≤ 0.026
A54C G69C C75U U76G G85C	≤ 0.026
A33G C79U	0.0403
U55A A60C C75U G78C C79G A89G	≤ 0.026
C34U U35G U57C G61A C82U	≤ 0.026
A54C G65U	0.0425
A33C G61U G66U	≤ 0.026
C34A A87G	≤ 0.026
A54U A62G	0.0321
C34G C64U	≤ 0.026
U55A A74C G88A	≤ 0.026
U35C G73A	≤ 0.026
U35A U70C G73U C81U	≤ 0.026
A54C G78A	0.107
U35A G73U G84C	≤ 0.026
A54U C79U	0.571
A54G C72A	≤ 0.026
U35C U70A	≤ 0.026
A33G A87U G88U	≤ 0.026
U35A G59A G67A	≤ 0.026
C34A U63A C82G	≤ 0.026
A33U G73C	≤ 0.026
A33G G84U	0.222
